Reference: ChEMBL document CHEMBL1154626, “Novel, potent, and selective quinoxaline-based 5-HT(3) receptor ligands. 1. Further structure-activity relationships and pharmacological characterization” (J Med Chem, 2009)
The source made the active and inactive calls. The rule behind the calls is not given here.

Experiments:
[1] = system: Rattus norvegicus; experiment: Agonist activity at 5HT3 receptor in Sprague-Dawley rat assessed as induction of bradycardia at 50 ug/kg, iv measured after 5 to 30 mins post-treatment by von Bezold-Jarisch reflex test; assay type: functional
Outline: (§1)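 Urethane-anesthetized rats, compound given iv. Agonism was scored as the compound itself evoking the von Bezold-Jarisch reflex (bradycardia). Antagonism was tested by giving the compound iv 5, 15 or 30 min before phenylbiguanide (PBG) and scoring the reduction of PBG-evoked bradycardia. ED50 is the dose giving half of the maximal bradycardia evoked by the same compound.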

[2] = system: Rattus norvegicus; experiment: Antagonist activity at 5HT3 receptor in Sprague-Dawley rat assessed as inhibition of 1-phenylbiguanide-induced bradycardia at 10 ug/kg, iv administered 5 mins before 1-phenylbiguanide challenge measured after 5 to 30 mins post-treatment by von Bezold-Jarisch reflex test; assay type: functional; outline: as §1
[3] = system: Rattus norvegicus; experiment: Antagonist activity at 5HT3 receptor in iv dosed Sprague-Dawley rat assessed as inhibition of 1-phenylbiguanide-induced bradycardia administered 5 mins before 1-phenylbiguanide challenge measured after 5 to 30 mins post-treatment by von Bezold-Jarisch reflex test; assay type: functional; outline: as §1
[4] = target: T1, Adrenergic receptor alpha-1 (Rattus norvegicus, UniProt P15823+P23944+P43140); experiment: Displacement of [3H]prazosin from adrenergic alpha1 receptor in rat cortex
T1 sequence (P15823 whole entry): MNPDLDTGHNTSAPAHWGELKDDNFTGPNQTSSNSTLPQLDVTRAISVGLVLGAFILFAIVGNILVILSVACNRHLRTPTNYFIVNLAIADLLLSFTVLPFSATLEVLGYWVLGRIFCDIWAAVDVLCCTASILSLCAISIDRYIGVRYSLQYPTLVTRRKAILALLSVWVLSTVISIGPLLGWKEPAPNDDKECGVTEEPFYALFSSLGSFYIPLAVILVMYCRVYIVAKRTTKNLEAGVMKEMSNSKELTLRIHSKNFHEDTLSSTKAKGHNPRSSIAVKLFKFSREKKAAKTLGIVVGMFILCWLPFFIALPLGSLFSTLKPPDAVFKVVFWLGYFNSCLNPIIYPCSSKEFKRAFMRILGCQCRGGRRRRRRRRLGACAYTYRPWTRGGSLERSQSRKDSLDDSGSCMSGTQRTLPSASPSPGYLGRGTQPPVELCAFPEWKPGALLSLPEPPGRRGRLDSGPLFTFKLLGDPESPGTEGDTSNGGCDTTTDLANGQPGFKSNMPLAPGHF
T1 sequence (P23944 whole entry): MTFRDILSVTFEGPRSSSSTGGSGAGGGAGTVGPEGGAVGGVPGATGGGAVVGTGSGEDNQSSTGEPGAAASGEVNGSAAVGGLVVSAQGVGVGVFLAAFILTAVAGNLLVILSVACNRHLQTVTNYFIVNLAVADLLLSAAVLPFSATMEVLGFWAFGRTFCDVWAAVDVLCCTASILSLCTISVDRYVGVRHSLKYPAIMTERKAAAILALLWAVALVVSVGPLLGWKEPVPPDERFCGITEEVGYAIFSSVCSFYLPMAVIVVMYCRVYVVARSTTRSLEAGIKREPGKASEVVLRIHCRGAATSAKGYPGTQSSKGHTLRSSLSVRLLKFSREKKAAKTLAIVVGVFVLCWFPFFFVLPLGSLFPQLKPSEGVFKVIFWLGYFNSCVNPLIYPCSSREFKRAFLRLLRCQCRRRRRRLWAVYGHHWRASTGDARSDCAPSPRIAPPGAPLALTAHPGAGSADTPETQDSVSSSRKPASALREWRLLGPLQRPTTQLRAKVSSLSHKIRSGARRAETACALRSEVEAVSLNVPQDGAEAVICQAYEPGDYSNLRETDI
T1 sequence (P43140 whole entry): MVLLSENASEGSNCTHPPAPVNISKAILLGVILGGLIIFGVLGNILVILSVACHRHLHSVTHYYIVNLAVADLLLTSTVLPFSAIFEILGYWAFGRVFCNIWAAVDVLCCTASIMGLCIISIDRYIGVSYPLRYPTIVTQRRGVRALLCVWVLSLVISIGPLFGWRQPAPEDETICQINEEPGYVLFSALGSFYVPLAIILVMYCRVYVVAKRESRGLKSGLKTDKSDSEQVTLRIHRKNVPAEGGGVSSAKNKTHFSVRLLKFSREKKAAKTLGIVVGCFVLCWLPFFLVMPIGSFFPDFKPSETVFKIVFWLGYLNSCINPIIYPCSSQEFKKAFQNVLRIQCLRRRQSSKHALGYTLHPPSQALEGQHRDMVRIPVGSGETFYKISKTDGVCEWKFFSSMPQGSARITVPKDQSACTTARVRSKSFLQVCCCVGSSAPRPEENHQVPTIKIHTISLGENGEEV

[5] = target: Muscarinic acetylcholine receptor; experiment: Displacement of [3H]QNB from muscarinic receptor in rat cortex
[6] = system: Rattus norvegicus; experiment: Antagonist activity at 5HT3 receptor in Sprague-Dawley rat assessed as inhibition of 1-phenylbiguanide-induced bradycardia at 1 ug/kg, iv administered 5 mins before 1-phenylbiguanide challenge measured after 5 to 30 mins post-treatment by von Bezold-Jarisch reflex test; assay type: functional, organism-based; outline: as §1
[7] = system: Rattus norvegicus; experiment: Antagonist activity at 5HT3 receptor in Sprague-Dawley rat assessed as inhibition of 1-phenylbiguanide-induced bradycardia at 100 ug/kg, iv administered 5 mins before 1-phenylbiguanide challenge measured after 5 to 30 mins post-treatment by von Bezold-Jarisch reflex test; assay type: functional; outline: as §1
[8] = system: Rattus norvegicus; experiment: Agonist activity at 5HT3 receptor in Sprague-Dawley rat assessed as induction of bradycardia at 1 ug/kg, iv measured after 5 to 30 mins post-treatment by von Bezold-Jarisch reflex test; assay type: functional, organism-based; outline: as §1
[9] = system: Rattus norvegicus; experiment: Agonist activity at 5HT3 receptor in Sprague-Dawley rat assessed as induction of bradycardia at 10 ug/kg, iv measured after 5 to 30 mins post-treatment by von Bezold-Jarisch reflex test; assay type: functional; outline: as §1
[10] = system: Rattus norvegicus; experiment: Agonist activity at 5HT3 receptor in Sprague-Dawley rat assessed as induction of bradycardia at 100 ug/kg, iv measured after 5 to 30 mins post-treatment by von Bezold-Jarisch reflex test; assay type: functional; outline: as §1
[11] = system: Rattus norvegicus; experiment: Antagonist activity at 5HT3 receptor in Sprague-Dawley rat assessed as inhibition of 1-phenylbiguanide-induced bradycardia at 50 ug/kg, iv administered 5 mins before 1-phenylbiguanide challenge measured after 5 to 30 mins post-treatment by von Bezold-Jarisch reflex test; assay type: functional; outline: as §1
[12] = target: T2, 5-hydroxytryptamine receptor 3A (Cavia porcellus, UniProt O70212); experiment: Intrinsic activity at 5HT3 receptor in spontaneously beating guinea pig right atrium assessed as positive chronotropic potency relative to serotonin
T2 sequence (O70212 whole entry): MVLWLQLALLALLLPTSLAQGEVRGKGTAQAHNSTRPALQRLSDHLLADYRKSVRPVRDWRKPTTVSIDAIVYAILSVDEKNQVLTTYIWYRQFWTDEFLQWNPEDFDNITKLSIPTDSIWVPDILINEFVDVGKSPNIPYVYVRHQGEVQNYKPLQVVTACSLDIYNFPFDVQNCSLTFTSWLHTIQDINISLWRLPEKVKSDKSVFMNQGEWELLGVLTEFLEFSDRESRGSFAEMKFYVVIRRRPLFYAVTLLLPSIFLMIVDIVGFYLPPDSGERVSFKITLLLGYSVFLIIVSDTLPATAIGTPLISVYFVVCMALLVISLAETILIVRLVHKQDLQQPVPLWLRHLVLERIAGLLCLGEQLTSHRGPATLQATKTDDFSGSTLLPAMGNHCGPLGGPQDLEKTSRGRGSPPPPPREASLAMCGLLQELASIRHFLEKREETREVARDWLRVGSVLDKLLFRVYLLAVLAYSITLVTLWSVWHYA

[13] = target: T3, 5-hydroxytryptamine receptor 3A (Rattus norvegicus, UniProt P35563); experiment: Displacement of [3H]LY278584 from 5HT3 receptor in rat cortical homogenate; settings: read-out: Ki
T3 sequence (P35563 whole entry): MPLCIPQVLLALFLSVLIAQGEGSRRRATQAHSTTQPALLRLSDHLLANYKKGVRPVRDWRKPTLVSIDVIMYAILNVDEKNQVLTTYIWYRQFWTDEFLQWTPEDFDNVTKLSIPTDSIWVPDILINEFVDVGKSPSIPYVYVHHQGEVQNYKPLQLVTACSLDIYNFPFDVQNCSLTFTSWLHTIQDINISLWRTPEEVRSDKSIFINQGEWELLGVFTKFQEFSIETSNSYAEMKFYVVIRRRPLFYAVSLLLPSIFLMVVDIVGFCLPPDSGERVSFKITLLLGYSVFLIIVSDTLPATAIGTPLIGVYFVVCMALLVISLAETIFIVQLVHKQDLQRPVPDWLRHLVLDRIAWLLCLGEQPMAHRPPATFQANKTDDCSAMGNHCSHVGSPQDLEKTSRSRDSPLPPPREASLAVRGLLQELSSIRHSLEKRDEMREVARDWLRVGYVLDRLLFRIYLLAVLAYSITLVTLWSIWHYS
Outline: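 Rat cortical homogenate, competition against [3H]LY278584 binding. Ki is the concentration giving half-maximal inhibition of binding, as the mean ± S.E.M. of three determinations.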

| Activity [1] | Activity [2] | Ki [4] | Ki [5] | Activity [6] | Activity [7] | Activity [8] | Activity [9] | Activity [11] | EC50 [12] | Ki [13] | Structure (SMILES) | ID50 [3] | Activity [10] |
| --- | --- | --- | --- | --- | --- | --- | --- | --- | --- | --- | --- | --- | --- |
| Active | Active | > 10000 nM | > 10000 nM | inactive | Active | inactive | Active | Active |  |  | Fc1ccc2c(c1)nc(N1CCN(Cc3c[nH]cn3)CC1)c1cccn12 | 0.01 mg/kg | 40% |
|  |  |  |  |  |  |  |  |  | 340 nM | 2.4 nM | CN1CCN(c2nc3ncccc3n3cccc23)CC1 |  |  |
